Values after ≈ are worked out from the molar mass of the structure shown. Active and inactive are the calls of the source. No cut-off for these calls is given here.

In data set [1] the test system is Brassica oleracea. As to the kind of experiment: Phytotoxicity in Brassica oleracea (broccoli) assessed as seed germination at 250 mg/mL applied as seed dressings after 8 to 14 days (reference value: […] +/- 4.2%). The format is organism-based. Particulars: in vivo.
The subject of data set [2] is Brassica oleracea. As to the kind of experiment: Phytotoxicity in Brassica oleracea (cabbage) assessed as seed germination at 250 mg/mL applied as seed dressings after 8 to 14 days (reference value: 90 +/- 5.3%). It is filed as organism-based. As to conditions: in vivo.
The next data set relates to Solanum melongena. Description: Phytotoxicity in Solanum melongena (eggplant) assessed as seed germination at 250 mg/mL applied as seed dressings after 8 to 14 days (reference value: 84.7 +/- 2.3%). The format is organism-based. As to conditions: in vivo.
For another data set, the system named is Capsicum annuum. As to the kind of experiment: Phytotoxicity in Capsicum annuum (pepper) assessed as seed germination at 250 mg/mL applied as seed dressings after 8 to 14 days (reference value: 84.7 +/- 4.6%). As to conditions: in vivo. It is filed as organism-based.
Data set [3] deals with Botrytis cinerea. Description: Antifungal activity against Botryotinia fuckeliana assessed as inhibition of conidia germination at 1 to 10 ug/mL after 5 hr by light adverse phase microscopic analysis. The format is functional, organism-based. The method, boiled down:
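B. cinerea conidia (10^6/mL in water) applied as 0.2 mL droplets onto water-agar (agar plus deionized water) with or without test substance added in acetone. Incubated 5 h in the dark at 25 °C. Percent germination scored from 200 conidia per dish under light microscopy.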

The next data set relates to Verticillium dahliae. Description: Antifungal activity against Verticillium dahliae assessed as mycelial growth inhibition after 4 to 8 days. The format is functional. Particulars: read-out: ED50 (the source's name). The essentials: (§1)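 Test substance added in acetone (solvent at most 0.8% in treated and control plates) to sterilized potato dextrose agar. Plates inoculated with 0.5 cm mycelial blocks and incubated in the dark at 25 °C for 4-8 days depending on species. Linear growth inhibition estimated from colony diameter.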

In another data set the test system is Sclerotinia sclerotiorum. As to the kind of experiment: Antifungal activity against Sclerotinia sclerotiorum assessed as mycelial growth inhibition after 4 to 8 days. The format is functional. Particulars: read-out: ED50 (the source's name). The method, boiled down: as §1
Another data set relates to Sclerotinia minor. As to the kind of experiment: Antifungal activity against Sclerotinia minor assessed as mycelial growth inhibition after 4 to 8 days. The format is functional. As to conditions: read-out: ED50 (the source's name). The essentials:
as §1

In data set [4] the test system is Botrytis cinerea. Description: Antifungal activity against Botryotinia fuckeliana assessed as mycelial growth inhibition after 4 to 8 days. The format is functional. As to conditions: read-out: ED50 (the source's name). The method, boiled down: as §1
The subject of the next data set is Lactuca sativa. As to the kind of experiment: Phytotoxicity in Lactuca sativa (lettuce) assessed as seed germination at 250 mg/mL applied as seed dressings after 8 to 14 days (reference value: 90 +/- 5.3%). The format is organism-based. As to conditions: in vivo.
For a further data set, the system named is Cucumis melo. As to the kind of experiment: Phytotoxicity in Cucumis melo (muskmelon) assessed as seed germination at 250 mg/mL applied as seed dressings after 8 to 14 days (reference value: 90 +/- 2%). It is filed as organism-based. Particulars: in vivo.
A further data set has as its system Cucumis sativus. Description: Phytotoxicity in Cucumis sativus (cucumber) assessed as seed germination at 250 mg/mL applied as seed dressings after 8 to 14 days (reference value: […] +/- 1.2%). Particulars: in vivo. The format is organism-based.
The next data set has as its system Solanum lycopersicum. As to the kind of experiment: Phytotoxicity in Solanum lycopersicum (tomato) assessed as seed germination at 250 mg/mL applied as seed dressings after 8 to 14 days (reference value: 94 +/- 2%). The format is organism-based. Particulars: in vivo.
Data set [5] concerns Brassica oleracea var. botrytis (cauliflower). As to the kind of experiment: Phytotoxicity in Brassica oleracea var. botrytis assessed as seed germination at 250 mg/mL applied as seed dressings after 8 to 14 days (reference value: 97.3 +/- 1.2%). Particulars: in vivo.

With `O=C1c2ccccc2C(=O)c2ccccc21` [ANTHRAQUINONE], the Activity in the data set on Brassica oleracea [1] came out at 87.3%; with Brassica oleracea [2], 88%; in the data set on Solanum melongena, 82.7%; in the data set on Capsicum annuum, 85.3%; in the data set on Lactuca sativa, 88%. Also, the inhibition entry with Botrytis cinerea [3] was “inactive”. The EC50 in the data set on Verticillium dahliae, with Sclerotinia sclerotiorum, in the data set with Sclerotinia minor and in the data set with Botrytis cinerea [4] was above 100 µg/mL throughout.

For `Cc1cc(O)c2c(c1)C(=O)c1cccc(O)c1C2=O` [CHRYSOPHANOL], in the data set with Botrytis cinerea [3], the inhibition result was “inactive”. Also, the EC50 in the data set with Verticillium dahliae is above 100 µg/mL; in the data set with Sclerotinia sclerotiorum it was above 100 µg/mL; with Sclerotinia minor, 74.1 µg/mL (≈ 292 µM); in the data set on Botrytis cinerea [4], above 100 µg/mL.

Regarding `Cc1cc(O)c2c(c1O)C(=O)c1c(O)ccc(O)c1C2=O` [Cynodontin], the Activity is 88% in the data set with Brassica oleracea [1]; 89.3% in the data set with Brassica oleracea [2]; 82.7% with Solanum melongena; 90.7% in the data set on Cucumis melo; 94% in the data set with Cucumis sativus; 84.7% in the data set on Capsicum annuum. Further, the Activity in the data set with Solanum lycopersicum came out at 95.3%; in the data set with Lactuca sativa it was 96.7%; in data set [5], 96.7%. In addition, the inhibition result with Botrytis cinerea [3] is “inactive”. Besides, the EC50 in the data set on Verticillium dahliae stood at 11.5 µg/mL (≈ 40.3 µM); in the data set on Sclerotinia sclerotiorum, 5.52 µg/mL (≈ 19.3 µM); with Sclerotinia minor it was 4.31 µg/mL (≈ 15.1 µM); in the data set on Botrytis cinerea [4] it was 5.25 µg/mL (≈ 18.3 µM).

For `Cc1cc(O)c2c(c1)C(=O)c1cc(O)cc(O)c1C2=O` [EMODIN], the inhibition result with Botrytis cinerea [3] is “inactive”. The EC50 was above 100 µg/mL with Verticillium dahliae, 66.5 µg/mL (≈ 246 µM) with Sclerotinia sclerotiorum, 38.9 µg/mL (≈ 144 µM) with Sclerotinia minor and 41.2 µg/mL (≈ 153 µM) in the data set with Botrytis cinerea [4].
